This is a sample that favours compounds with a hit; in the whole collection about 1.9% have one here.
LMPTP inh: blocks human LMPTP phosphatase | P24666 | recombinant LMPTP-A, OMFP fluorogenic substrate, fluorescence intensity | inhibition, % at 20 µM | 0.22% of 360,000 active;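 active = compounds that cut the enzyme signal by at least half of the control window in the single-dose screen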
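Assay system: LMPTP-A enzyme. Input: 0.625 nM LMPTP-A final. Probe or stimulus: 400 µM OMFP. Compound dosing: single 20 µM dose. Schedule: 50 min dark incubation at room temperature. Detection: fluorescence intensity of OMFP turnover product. Read-out: percent inhibition versus substrate-only and uninhibited controls. Benchmarks: no-enzyme low control, uninhibited high control.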
Scp1 inh: Scp-1 (human) phosphatase inhibition; AID 493091; Q9GZU7; inhibition, % at 20 µM; 0.88% of 340,000 active; Recombinant Scp1, phosphopeptide, malachite green phosphate absorbance;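 active = inhibition above about 50% at 20 µM, limit read from the data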
Target sequence (Q9GZU7 76-261 limits assumed): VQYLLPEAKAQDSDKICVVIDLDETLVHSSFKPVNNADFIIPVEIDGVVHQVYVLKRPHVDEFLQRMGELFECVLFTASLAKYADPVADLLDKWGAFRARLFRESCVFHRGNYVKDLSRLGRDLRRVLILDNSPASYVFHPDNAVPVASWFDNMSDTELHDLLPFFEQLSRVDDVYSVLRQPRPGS
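Test system: SCP-1 phosphatase catalytic domain, residues 76-261 | Compound dosing: One concentration, 20 µM, with 1.0% DMSO | Schedule: 45 min room-temperature reaction, 5 min colour, 30 min stabiliser | Detection: Absorbance at 630 nm | Read-out basis: % inhibition of SCP-1 phosphate liberation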
DNMT1 inh: inhibitors of human DNMT1 | DNMT1 molecular beacon, Hinp1I cleavage, fluorescence | inhibition (reported as % activation of signal), % at 10 µM | 0.83% of 360,000 active | AID 588458; in the data active = inhibition above about 50%
SUMO1 PPI mod: modulators of human SUMO1-mediated protein-protein interactions; inhibition, % at 20 µM; SUMO1 binding to a labelled peptide, TR-FRET, 1 h; 0.33% of 360,000 active; AID 602429; in the data active = inhibition above about 37%
Target sequence (P63165 whole entry, looked up): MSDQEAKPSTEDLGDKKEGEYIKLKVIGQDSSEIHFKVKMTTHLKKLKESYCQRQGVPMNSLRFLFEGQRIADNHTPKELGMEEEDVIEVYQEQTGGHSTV
UBC9 SUMO inh: SUMOylation inhibition | P63279 | HTRF SUMOylation assay, SAE1/SAE2 + UBC9, in vitro | inhibition, % at 35 µM | 0.36% of 290,000 active; in the data active = inhibition above about 50%, passing the limit was not always enough
Target sequence (P63279 whole entry, looked up): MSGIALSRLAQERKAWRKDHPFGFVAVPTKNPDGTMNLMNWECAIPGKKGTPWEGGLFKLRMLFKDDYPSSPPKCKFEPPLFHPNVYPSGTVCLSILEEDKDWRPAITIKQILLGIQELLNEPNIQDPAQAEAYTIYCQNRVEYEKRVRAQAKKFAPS
STEP block: blocks human striatal-enriched tyrosine phosphatase; P54829; recombinant STEP, OMFP fluorogenic substrate, fluorescence; inhibition, % at 20 µM; 0.25% of 360,000 active; AID 588621;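 active = inhibition at 20 µM, scaled per plate between control wells, above about 37%, limit read from the data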
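medium = Bis-Tris buffer pH 6.0, 2.5 mM DTT, 0.005% Tween 20 | test system = STEP (striatal-enriched tyrosine phosphatase) enzyme, cell-free | measure = normalized % inhibition | compound dosing = 20 µM, 1% DMSO | also added = 25 µM OMFP | schedule = reaction 20 min, ambient temperature | measured by = fluorescence read at 480 nm ex / 540 nm em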
Beacon interf DR: shows spectral interference in the DNMT1 beacon assay; 200 tested, under 10 active; IC50, µM; shares compounds with DNMT1 inh; molecular beacon fluorescence, spectral interference counter-screen; call rule not given here
DNMT1 confirm: DNMT1 inhibition confirmation, single concentration. DNMT1 molecular beacon HinP1I cleavage, fluorescence. AID 602385. inhibition, % at 10 µM. 8% of 2,300 active. shares compounds with DNMT1 inh;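 active = average inhibition of at least 30% in the single-concentration confirmation test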
Beacon interf: beacon fluorescence artifact counter-screen; 1% of 2,300 active; shares compounds with DNMT1 inh; DNMT1 molecular beacon spectral interference counterscreen, fluorescence 485/520; activation (fluorescence interference), % at 10 µM;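 active = activation of at least 30% at 10 µM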;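 also: DNMT1 catalytic domain with a HinP1I cleavage step and a FAM/dabcyl DNA beacon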
Hits are given with their value; . = inactive; / = no result shown.

SMILES	LMPTP inh	Scp1 inh	DNMT1 inh	SUMO1 PPI mod	UBC9 SUMO inh	STEP block	DNMT1 confirm	Beacon interf	others
O=C(C1=C(O)C(=O)N(Cc2ccco2)C1c1cccc(O)c1)c1ccco1 (stereo not drawn)	.	.	80.9	.	.	.	.	.
O=C(Nc1ccccc1F)Nc1cccnc1Cl	.	.	.	.	/	.	/	/
COc1ccccc1/C=C/C=N/NC(=O)c1cc(-c2ccco2)[nH]n1	67.4	.	61.4	.	.	.	.	.
Oc1ccc(N=Cc2ccc(-c3cccs3)s2)cc1	.	.	77	68	.	.	.	.
CCC(CC)c1nc(C(N)=O)c2[nH]c(=O)n(-c3ccc(OC)c(OC)c3)c2n1	.	.	.	.	.	.	/	/
COc1ccc(OCC(=O)N2CCN(C(=O)c3ccc(F)cc3)CC2)cc1	.	.	.	.	.	.	/	/
C/C(=C\c1ccc(C(=O)O)cc1)c1ccc2c(c1)C(C)(C)CCC2(C)C	.	.	52	.	/	.	.	.
O=C(/C=C/c1ccco1)N1CCC(Cc2ccccc2)CC1	.	.	87	.	.	.	.	.
COc1ccc(-c2sc3ccc(N4CCOCC4)cc3c2C#CC2(O)CCCCC2)cc1	.	.	.	.	/	.	/	/
Cc1nn(Cc2ccccc2)c(C)c1NC(=O)CSc1nc(C2CC2)nc2c1cnn2-c1ccccc1	.	.	58.4	.	.	.	.	.
O=C(COc1cccc(F)c1)Nc1nc(-c2ccncc2)cs1	.	.	.	.	/	.	/	/
CC1(Cc2cccc(C(F)(F)F)c2)C(=O)Nc2c(Cl)ccc(Cl)c21 (stereo not drawn)	.	/	.	.	/	.	/	/
CN(Cc1ccccc1)C(=O)COC(=O)c1cc([N+](=O)[O-])ccc1N1CCOCC1	.	.	110.6	.	/	.	.	.
Cc1cc(C(=O)C(C)Cl)c(C)n1Cc1ccco1 (stereo not drawn)	.	.	65	.	.	.	.	.
O=C(CCN1C(=O)/C(=C\C=C\c2ccccc2)SC1=S)Nc1ccccc1C(=O)O	.	.	75	.	.	.	.	.
O=C(O)CCc1ccc(S(=O)(=O)Nc2cc(C(F)(F)F)ccc2N2CCCC2)cc1	.	.	52.8	.	/	.	75.8	.	Beacon interf DR=.
COC(=O)Cn1c(=NC(=O)c2sc3ccccc3c2Cl)sc2cc(S(N)(=O)=O)ccc21	.	.	66	.	.	.	.	.
Cc1cc(C)cc(-n2nnnc2SCC(=O)N2CCOCC2)c1	.	.	79	.	.	.	.	.
NS(=O)(=O)c1ccc(CCNS(=O)(=O)c2ccccc2)cc1	.	.	.	.	.	.	/	/
CCOC(=O)N1CCC(N(CCN(C)C)C(=S)Nc2ccccc2OC)CC1	.	.	.	.	.	.	/	/
CCOC(=O)N1CCC(N(CCN(C)C)C(=S)Nc2cccc(C)c2)CC1	.	.	.	.	.	.	/	/
Cc1cccnc1NC(=O)CN1C(=O)c2ccccc2S1(=O)=O	.	.	.	.	/	.	/	/
CCOc1ccc(N(C)S(=O)(=O)c2ccc(C)c(C(=O)N3CCN(Cc4ccc5c(c4)OCO5)CC3)c2)cc1	.	.	.	.	/	.	/	/
COc1cc(N(C)C)ccc1[C@]1(O)C(=O)N(C)c2ccc(Br)cc21	.	/	/	.	/	/	/	/
CSc1nnc2c3cc(C)ccc3n(Cc3ccccc3)c2n1	.	.	77	.	.	.	.	.

Screening results (PubChem BioAssay)
